{"source": "paper PMC10871333", "about": "(bioRxiv, 2024)", "key": {"[1]": {"target": "T1, HP1α-DNA condensates (Homo sapiens, UniProt P45973)", "T1 sequence (P45973 whole entry)": "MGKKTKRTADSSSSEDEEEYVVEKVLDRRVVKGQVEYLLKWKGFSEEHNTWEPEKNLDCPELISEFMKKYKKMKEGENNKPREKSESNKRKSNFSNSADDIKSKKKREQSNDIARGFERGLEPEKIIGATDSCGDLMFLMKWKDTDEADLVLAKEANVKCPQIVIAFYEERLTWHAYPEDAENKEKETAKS", "assay": "FRAP of Alexa-488 labeled HP1α in HP1α-DNA condensates", "assay_type": "physicochemical", "conditions": "for FRAP dynamics of HP1α, in words: HP1α-DNA condensates, all three DNA lengths, no histone peptide", "procedure,_shortened": "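Alexa-488 maleimide-labeled HP1α (~1%) mixed with unlabeled protein to 20uM in 70mM KCl, 20mM HEPES, 1mM DTT, pH 7.4. DNA 40nM (2.5kbp) to 9nM (10kbp), with or without H3K9me3 peptide up to 42μM, at 23°C. A 0.5–1um area bleached on a spinning-disc confocal. Recovery was fitted to an exponential to give mobile fraction (I0) and half-time ln(2)/β.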"}, "[2]": {"tested_on": "HP1α", "conditions": "ref [27]; cited from earlier work"}, "[3]": {"target": "T1, HP1α-DNA condensates", "assay": "Microrheology", "assay_type": "physicochemical", "procedure,_shortened": "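HP1α at 20 μM with 40nM 2.5kbp, 20nM 4kbp or 9nM 10kbp DNA, with or without 10 or 42μM H3K9me3 peptide. 200nm carboxylated fluorescent beads were embedded and tracked on a spinning-disc confocal (x63/1.4NA oil) at 200ms interval, 1000 frames, 10–50ms exposure, 23°C ± 2°C. Beads near boundaries were avoided. 2D MSD was time- and ensemble-averaged, and α was taken as the log-log slope versus lag time.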"}, "[4]": {"tested_on": "DNA (2.5kbp, 4kbp, 10kbp)", "assay": "Phase separation of HP1α with DNA of different length", "assay_type": "physicochemical", "procedure,_shortened": "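HP1α was 0.22um-filtered, buffer-exchanged and mixed with dsDNA to 20uM HP1α (12.5–20μM tested) and nanomolar DNA. Buffer was 70mM KCl, 20mM HEPES, 1mM DTT, pH 7.5, in a 7ul reaction at 23°C on Pluronic F-127–treated slides. Imaging used wide-field DIC with a ×40 air objective at t=0 and 60 min.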"}, "[5]": {"conditions": "70mM KCl, 20mM HEPES, 1mM DTT, pH 7.5"}, "[6]": {"conditions": "with HP1α 12.5μM-20μM, 70mM KCl, 20mM HEPES, 1mM DTT, pH 7.5"}}, "note": "Values joined by “and” are separate entries in the source; they are usually repeats but may differ in a detail not shown here. Equal values may be shown once."}
{"substance": "H3K9me3: human N-terminal histone H3 tail (residues 1–22) with trimethylated lysine 9, purchased from Bachem [reference compound]", "values": [{"measurement": "mobile fraction of HP1α in condensates with peptide, 10μM peptide", "setting": "[1]; H3K9me3 peptide 10μM, Alexa488-HP1α, 2.5kbp DNA condensates, FRAP", "value": "~ 100%"}, {"measurement": "binding of HP1α chromodomain to histone H3 mark", "setting": "[2]", "value": "recognizes and binds specifically"}, {"measurement": "decrease in α with H3K9me3 compared with lengthening the DNA to 10kbp", "setting": "[3]; 2.5kb DNA condensates", "value": "more pronounced"}]}
{"substance": "H3K4me3: human N-terminal histone H3 tail (residues 1–22) with trimethylation of lysine 4, purchased from Bachem", "values": [{"measurement": "binding of HP1α chromodomain to histone H3 mark", "setting": "[2]", "value": "does not bind"}]}
{"substance": "unmodified H3: unmodified human N-terminal histone H3 tail (residues 1–22), purchased from Bachem", "values": [{"measurement": "binding of HP1α chromodomain to histone H3 mark", "setting": "[2]", "value": "does not bind"}]}
{"substance": "HP1α: Recombinantly expressed and purified HP1α (MW = 22kDa) from Biomatik Corporation", "values": [{"measurement": "FRAP dynamics of HP1α, in words", "setting": "[1]", "value": "remain dynamic"}, {"measurement": "FRAP dynamics of HP1α, in words", "setting": "[1]; listed as HP1a", "value": "rapid recovery"}, {"measurement": "morphology with 4kbp DNA (9nM or 15nM) at t=0min and t=60min", "setting": "[4]; 20μM HP1α, DIC 40x", "value": "spherical condensates can be seen"}, {"measurement": "morphology change with 10kbp DNA (9nM or 15nM) over 1hour", "setting": "[4]; 20μM HP1α, t=0min and t=60min, DIC 40x", "value": "changes in the morphology (from asymmetric to spherical)"}, {"measurement": "assembly morphology with 10kbp DNA", "setting": "[4]; [5]", "value": "assemblies with an asymmetric morphology were initially observed before transitioning to spherical droplets"}, {"measurement": "droplet morphology with 2.5kbp and 4kbp DNA", "setting": "[4]; [5]", "value": "spherical droplets appeared instantaneously"}, {"measurement": "time of transition from asymmetric to spherical droplets with 10kbp DNA", "setting": "[4]; [5]", "value": "≤ 1", "unit": "h"}, {"measurement": "solubility / phase behavior of HP1α in the absence of DNA", "setting": "[4]; same HP1α concentration, 70mM KCl, 20mM HEPES, 1mM DTT, pH 7.5", "value": "remains soluble"}, {"measurement": "phase separation with DNA", "setting": "[4]; three DNA lengths (2500, 4000, 10000 bp) at nanomolar concentrations, 70mM KCl, 20mM HEPES, 1mM DTT, pH 7.5, 23°C, DIC 40x", "value": "undergoes phase separation"}, {"measurement": "DNA concentration inducing phase separation, 2500 bp DNA", "setting": "[4]; [6]", "value": 30, "unit": "nM"}, {"measurement": "DNA concentration inducing phase separation, 10000 bp DNA", "setting": "[4]; [6]", "value": 9, "unit": "nM"}, {"measurement": "average diffusive exponent α, 10kbp DNA condensates", "setting": "[3]; 20 μM HP1α and 9nM 10kbp DNA, no peptide, 200nm beads, 200ms interval, 23°C", "value": "0.58±0.05"}, {"measurement": "average diffusive exponent α, 4kbp DNA condensates", "setting": "[3]; 20 μM HP1α and 20nM 4kbp DNA, no peptide, 200nm beads, 200ms interval, 23°C", "value": "0.72±0.02"}, {"measurement": "diffusive exponent α, 2.5kbp DNA condensates", "setting": "[3]; 20 μM HP1α and 40nM 2.5kbp DNA, no peptide, 200nm beads, 200ms interval, 23°C", "value": "0.85±0.06 and ~ 0.85±0.06"}]}
